Screening results (PubChem BioAssay)
SR-BI HDL uptake = blocks mouse SR-BI lipid uptake from DiI-HDL; Q61009; ldlA[mSR-BI] CHO cells, DiI-HDL uptake fluorescence, 3 h; inhibition, % at 12.5 µM; hit rate 0.96% among 320,000; AID 488896;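 active means mean replicate inhibition of at least 70% and a set share of replicates each scoring 70 or more; inconclusive means meets just one of the two criteria; inactive means fails both criteria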
Target sequence (Q61009 whole entry, looked up): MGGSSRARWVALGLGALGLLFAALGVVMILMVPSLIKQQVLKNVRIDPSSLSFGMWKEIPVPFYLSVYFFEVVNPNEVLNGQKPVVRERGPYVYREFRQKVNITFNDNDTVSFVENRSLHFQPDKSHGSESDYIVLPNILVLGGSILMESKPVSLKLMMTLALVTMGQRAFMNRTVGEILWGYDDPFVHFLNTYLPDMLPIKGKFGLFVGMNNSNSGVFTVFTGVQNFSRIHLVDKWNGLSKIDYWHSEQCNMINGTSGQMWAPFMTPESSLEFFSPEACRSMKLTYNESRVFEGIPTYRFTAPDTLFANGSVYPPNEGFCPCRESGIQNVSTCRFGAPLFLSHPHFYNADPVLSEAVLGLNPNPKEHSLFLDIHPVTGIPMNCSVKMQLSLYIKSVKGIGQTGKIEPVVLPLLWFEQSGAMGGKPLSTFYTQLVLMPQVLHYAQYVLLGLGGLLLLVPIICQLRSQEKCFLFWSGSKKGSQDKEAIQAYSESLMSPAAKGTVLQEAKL
dFosB act = activators of mouse delta FosB homodimer. purified delta FosB, TAMRA-CDK5 oligo fluorescence polarization; percent of positive-control signal above neutral wells. activation, % at 25 µM. AID 493131. hit rate 0.99% among 340,000;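 active means mean activation above about 17%, with every replicate also reaching it, limit read from the data, passing the limit was not always enough; inconclusive means only one of the two conditions met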
S100A4 inh HTS = S100A4-myosin IIA interaction inhibition. hit rate 0.14% among 360,000. S100A4/TAMRA-MyoIIA peptide fluorescence polarization. inhibition, % at 10.7 µM. AID 652163. P26447;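 active means mean inhibition of at least 70% across replicates, with every replicate also reaching that level; inconclusive means mean inhibition reaches 70% but some replicates fall short; inactive means mean inhibition below 70%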
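assay system = human S100A4 monomer with TAMRA-labelled myosin IIA peptide | also added = labelled myosin peptide probe, 5 nM | incubation = 5 min between mix addition and reading | control set = DMSO and TFP controls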
PvdQ acylase = P. aeruginosa PvdQ acylase inhibition; purified PvdQ acylase, fluorescence plate reader; inhibition, % at 10 µM; hit rate 0.063% among 340,000; in the data active means inhibition above about 30%, passing the limit was not always enough; inconclusive means no clear call, values can overlap the other calls
SR-BI DiI-HDL act = activators of SR-BI mediated HDL lipid uptake; hit rate 0.096% among 320,000; AID 504775; CHO ldlA[mSR-BI] cells, DiI-HDL uptake fluorescence, 3 h; 100 = double the neutral-control signal; activation, % at 12.5 µM;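 active means mean replicate activation of at least 60% and every replicate at or above 60%; inconclusive means mean or all-replicate condition met, but not both; inactive means mean below 60% and not all replicates reaching 60%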
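Material: SR-BI-overexpressing, LDLR-lacking CHO cells | Dosing: Single compound concentration, delivered by pin transfer | Probe or stimulus: Labelled HDL, 10 µg/mL | Signal: Bottom-read cell fluorescence after medium removal, ex 550/em 595 nm | Schedule: 3 h, 37 °C | Evaluation: HDL uptake via cellular fluorescence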
RAD54 inh = inhibitors of human RAD54 branch migration; hit rate 0.14% among 360,000; inhibition, % at 10.4 µM; Q92698; RAD54 Holliday junction branch migration, FAM/BHQ fluorescence;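 active means mean normalized replicate activity at least 40 and at least half of replicates scoring 40 or more; inconclusive means only one of the two criteria met; inactive means mean below 40 and under half of replicates reaching 40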;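 further: inhibitors cause a drop in the FAM fluorescence signal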
Hits are given with their value; . = inactive; ? = inconclusive; / = no result given; + = active, no number; ! = not confirmed by another sample. In the library only some 1.6% were active in any assay of this set; here they are far more common.

SMILES	SR-BI HDL uptake	dFosB act	S100A4 inh HTS	PvdQ acylase	SR-BI DiI-HDL act	RAD54 inh
CCCC(C)C(=O)Nc1nc(C)c(-c2csc(Nc3cc(OC)ccc3OC)n2)s1 (centres undefined)	93	.	.	.	.	.
CC(=O)NNc1[nH]c2c(c(=O)c1[N+](=O)[O-])c(=O)n(C)c(=O)n2C	.	.	.	.	68	.
O=C(C[C@@H]1C[C@H]2c3cc(NC(=O)c4ccc5c(c4)OCO5)ccc3O[C@H]2[C@@H](CO)O1)NCc1cccnc1	/	/	.	/	/	.
C[C@H]1CCCCO[C@H](CN(C)C(=O)Nc2ccc3c(c2)OCO3)[C@@H](C)CN([C@@H](C)CO)C(=O)c2cc(NC(=O)Nc3cccc4ccccc34)ccc2O1	/	/	.	/	/	.
CO[C@H]1CN(C)C(=O)c2cc(NC(=O)C3CC3)ccc2OC[C@@H](C)N(C(=O)CN2CCOCC2)C[C@H]1C	/	/	.	/	/	.
Cc1ccc(Nc2c([N+](=O)[O-])c(=O)n(C)c3ccccc23)cc1C	71.2	.	.	.	.	.
Cc1ccc2c(c1)N(C(=O)c1ccco1)C(C)(C)c1ssc(=S)c1-2	94	.	/	.	.	.
COC1(C)CC2C(CC1OC(=O)c1cc([N+](=O)[O-])cc([N+](=O)[O-])c1)C2(C)C (centres undefined)	93!	.	.	.	.	.
COc1ccc(NC(=O)c2ccccc2OCc2ccc(F)cc2)c(OC)c1	94	.	.	.	.	.
CCOc1ccc(NC(=O)CN(C)C(=O)c2cc(-c3ccc(OC)cc3)nc3ccccc23)cc1OCC	.	.	.	.	.	/
CC(C)CC#Cc1ccc2c(c1)O[C@@H](CN(C)C(=O)C1CCCCC1)[C@@H](C)CN([C@H](C)CO)S2(=O)=O	/	/	.	/	/	.
O=C(NNC(=O)c1ccccc1OCc1ccc(F)cc1)c1ccccc1O	125	.	.	.	.	.
CC1CCC(=C(C#N)c2nc(-c3cc4ccccc4oc3=O)cs2)CC1 (centres undefined)	76	.	/	.	.	.
CCOC(=O)c1c(NC(=O)CCN2C(=O)c3ccccc3C2=O)sc(C(=O)OC(C)C)c1C	73	.	/	.	.	/
C=CCNc1nc(NCc2ccccc2)c(C#N)c2c1CN(C)CC2	.	.	/	.	.	.
CCOc1ccc(NC(=O)CN(C)C(=O)c2c(C)nn(-c3ccc(F)cc3)c2Cl)cc1OCC	83.0	.	.	.	.	.
O=C1C(NS(=O)(=O)c2cccs2)=C(N2CCN(c3cccc(Cl)c3)CC2)C(=O)c2ccccc21	80.6	.	/	.	.	.
C[C@@H]1CN([C@@H](C)CO)C(=O)c2cc(NS(C)(=O)=O)ccc2O[C@@H](C)CCCCO[C@H]1CN(C)C	/	/	.	/	/	.
O=C(C[C@H]1CC[C@H]2[C@@H](COC[C@H](O)CN2Cc2ccccc2F)O1)NC1CCC1	/	/	.	/	/	.
CCSc1ccc(-c2cc(NC=O)c3ncc(-c4cccc(C(=O)NCCN(C)C)c4)n3c2)cc1	/	/	.	/	/	.
CCCCCC(=O)Nc1nc(C)c(-c2csc(Nc3cc(Cl)ccc3OC)n2)s1	79	.	.	.	.	.
COC(=O)c1ccccc1-c1c2ccc(=N)cc-2oc2cc(N)ccc12	77	88	+	.	.	.
CC(=O)N1CC2(C1)[C@@H](c1ccc(-c3ccc(F)cc3)cc1)[C@@H](CO)N2C(C)=O	/	/	.	/	/	/
CCOc1cc(/C=N/O)cc(Br)c1OCC	.	.	/	.	.	.
Cc1[nH]n(-c2ccc([N+](=O)[O-])cc2)c(=O)c1C=NCCc1c[nH]c2ccccc12	.	?	/	.	.	.
C[C@H]1CN([C@@H](C)CO)C(=O)c2cc(C3=CCCC3)cnc2O[C@H]1CN(C)C(=O)CN(C)C	/	/	.	/	/	.
CN=c1scc(-c2ccc(F)cc2)n1/N=C/c1ccc(O)c(O)c1	78	.	.	.	.	/
COc1cc(/C=N/N=C(N)N)ccc1OCc1ccccc1Cl	.	24.1	.	.	.	/
CCCc1cn(CC[C@H]2CC[C@H](NS(=O)(=O)c3ccccc3Cl)[C@H](CO)O2)nn1	/	/	.	/	/	.
